Legend:
[1] = molecular target: Excitatory amino acid transporter 2 (Homo sapiens) (UniProt P43004); experiment: Inhibition of EAAT2-mediated D-aspartate transport at 100 uM
Outline: (§1)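 Transport by EAAT1, EAAT2 or EAAT3 was measured with 25 μM D-aspartate as substrate and inhibitor present at 100 μM.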

[2] = molecular target: Excitatory amino acid transporter 1 (Homo sapiens) (UniProt P43003); experiment: Inhibition of EAAT1-mediated D-aspartate transport at 100 uM; outline: as §1
Rattus norvegicus [3] = organism: Rattus norvegicus; experiment: Inhibition of VGLUT in rat synaptic vesicles assessed as glutamate uptake at 5 mM relative to control; set-up: scale not given: the % may be the effect or the level left
Outline: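 Rat brain synaptic vesicles were isolated and VGLUT-mediated uptake of 250 μM L-glutamate was measured with inhibitor at 5 mM. Uptake was corrected for non-specific uptake, normalized to protein content and expressed as % of control.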

[4] = molecular target: T1, Cystine/glutamate transporter (Homo sapiens) (UniProt Q9UPY5); experiment: Inhibition of cystine/glutamate transporter in human SNB19 cells assessed as [3H]glutamate uptake at 500 uM; assay type: cell-based; set-up: scale not given: the % may be the effect or the level left; conditions: SNB-19
T1 sequence (whole entry): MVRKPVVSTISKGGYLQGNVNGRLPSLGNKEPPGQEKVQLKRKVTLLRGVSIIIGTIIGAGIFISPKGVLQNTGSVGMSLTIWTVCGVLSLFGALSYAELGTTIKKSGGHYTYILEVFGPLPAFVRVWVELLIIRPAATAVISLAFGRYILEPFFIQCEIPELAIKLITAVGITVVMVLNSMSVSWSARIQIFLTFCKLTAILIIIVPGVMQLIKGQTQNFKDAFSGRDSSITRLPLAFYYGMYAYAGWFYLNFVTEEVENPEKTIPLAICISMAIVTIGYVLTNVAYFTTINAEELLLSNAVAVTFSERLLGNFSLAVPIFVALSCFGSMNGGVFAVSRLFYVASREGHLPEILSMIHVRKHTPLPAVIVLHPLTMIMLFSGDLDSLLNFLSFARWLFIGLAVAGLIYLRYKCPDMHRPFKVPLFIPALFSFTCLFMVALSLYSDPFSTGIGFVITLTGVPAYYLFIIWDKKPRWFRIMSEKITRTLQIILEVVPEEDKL
Outline: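 SNB19 glioma cells were kept under Na-free conditions and system xc−-mediated uptake of 100 μM L-glutamate was measured with inhibitor at 500 μM. Uptake was corrected for non-specific uptake and normalized to protein content.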

[5] = Inhibition of VGLUT in rat synaptic vesicles assessed as inhibition of glutamate uptake
Outline: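 Dose–response for VGLUT inhibition in synaptic vesicles isolated from rat brain, using 250 μM L-glutamate as substrate. Uptake was corrected for non-specific uptake and normalized to protein; IC50 was taken from the dose curve.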

[6] = molecular target: Excitatory amino acid transporter 3 (Homo sapiens) (UniProt P43005); experiment: Inhibition of EAAT3-mediated D-aspartate transport at 100 uM
Excitatory amino acid transporter 3 (Homo sapiens), sequence (P43005 whole entry, looked up, the tested form may be a part): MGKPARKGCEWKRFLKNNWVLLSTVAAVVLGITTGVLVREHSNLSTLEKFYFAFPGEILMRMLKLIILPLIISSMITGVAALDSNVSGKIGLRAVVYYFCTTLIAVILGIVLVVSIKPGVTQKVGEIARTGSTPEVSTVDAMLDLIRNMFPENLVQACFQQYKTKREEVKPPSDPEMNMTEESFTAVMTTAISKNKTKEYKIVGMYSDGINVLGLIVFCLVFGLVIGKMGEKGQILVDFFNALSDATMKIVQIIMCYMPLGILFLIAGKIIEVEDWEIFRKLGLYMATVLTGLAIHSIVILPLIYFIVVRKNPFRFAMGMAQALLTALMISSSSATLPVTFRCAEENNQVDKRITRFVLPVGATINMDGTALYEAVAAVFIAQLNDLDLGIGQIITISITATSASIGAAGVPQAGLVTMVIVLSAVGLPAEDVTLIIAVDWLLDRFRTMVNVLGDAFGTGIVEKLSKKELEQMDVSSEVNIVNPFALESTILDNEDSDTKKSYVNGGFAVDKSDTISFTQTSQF

Rattus norvegicus [7] = organism: Rattus norvegicus; experiment: Inhibition of VGLUT in rat synaptic vesicles assessed as glutamate uptake at 500 uM relative to control; set-up: scale not given: the % may be the effect or the level left

Excitatory amino acid transporter 2 (Homo sapiens), sequence (P43004 whole entry, the tested form may be a part): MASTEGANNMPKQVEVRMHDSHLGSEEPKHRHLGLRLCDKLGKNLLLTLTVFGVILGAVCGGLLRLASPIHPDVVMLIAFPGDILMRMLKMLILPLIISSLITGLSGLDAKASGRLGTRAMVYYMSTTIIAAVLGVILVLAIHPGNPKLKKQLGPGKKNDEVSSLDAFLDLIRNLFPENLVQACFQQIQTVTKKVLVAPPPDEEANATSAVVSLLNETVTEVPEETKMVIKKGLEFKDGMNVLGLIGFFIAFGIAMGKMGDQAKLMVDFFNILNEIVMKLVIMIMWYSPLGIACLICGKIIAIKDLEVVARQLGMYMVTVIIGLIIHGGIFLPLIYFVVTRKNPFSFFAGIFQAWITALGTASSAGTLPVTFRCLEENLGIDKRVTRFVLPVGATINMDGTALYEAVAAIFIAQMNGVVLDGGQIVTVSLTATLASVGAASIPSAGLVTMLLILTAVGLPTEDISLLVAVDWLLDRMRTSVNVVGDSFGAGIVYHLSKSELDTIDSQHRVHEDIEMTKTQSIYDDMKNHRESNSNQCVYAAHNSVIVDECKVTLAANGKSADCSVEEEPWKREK
Excitatory amino acid transporter 1 (Homo sapiens), sequence (P43003 whole entry, the tested form may be a part): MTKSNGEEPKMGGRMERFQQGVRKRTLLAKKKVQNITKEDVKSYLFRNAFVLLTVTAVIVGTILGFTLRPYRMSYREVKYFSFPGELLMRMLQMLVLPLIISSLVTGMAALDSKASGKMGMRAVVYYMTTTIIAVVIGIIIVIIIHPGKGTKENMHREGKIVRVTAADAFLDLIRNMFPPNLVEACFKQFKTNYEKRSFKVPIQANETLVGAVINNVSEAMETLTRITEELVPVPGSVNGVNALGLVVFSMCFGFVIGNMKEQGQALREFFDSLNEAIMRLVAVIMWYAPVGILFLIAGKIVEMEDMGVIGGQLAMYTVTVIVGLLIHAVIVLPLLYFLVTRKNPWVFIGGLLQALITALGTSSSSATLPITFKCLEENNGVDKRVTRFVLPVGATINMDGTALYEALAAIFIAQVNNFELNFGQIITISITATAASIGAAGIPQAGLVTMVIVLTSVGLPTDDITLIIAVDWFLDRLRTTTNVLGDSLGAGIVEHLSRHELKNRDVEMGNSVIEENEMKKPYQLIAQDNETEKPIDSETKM

Structure (SMILES) | Activity (Rattus norvegicus [3]) | Activity [4] | further results
O=C1NC(=O)C(c2ccc(C3NC(=O)NC3=O)s2)N1 (stereo not given) | 6% | 51% | inhibition [1]: < 12%; inhibition [2]: < 12%; IC50 [5]: 511 µM; inhibition [6]: < 12%
CN(C)c1ccc(C2NC(=O)NC2=O)cc1 (stereo not given) | 23% | 87% | 
O=C1NC(=O)C(c2c[nH]cn2)N1 (stereo not given) | 103% | 82% | 
O=C1NC(c2cccc3ccccc23)C(=O)N1CCCCN1C(=O)NC(c2cccc3ccccc23)C1=O (stereo not given) | 74% | 92% | 
Cc1cc(C2NC(=O)NC2=O)sc1C (stereo not given) | 93% | 87% | 
Nc1c(/N=N/c2ccc(-c3ccc(/N=N/c4cc(S(=O)(=O)O)c5ccccc5c4N)cc3)cc2)cc(S(=O)(=O)O)c2ccccc12 | 0% | 82% | Activity (Rattus norvegicus [7]): 31%
O=C1NC(=O)C(c2ccc(C3NC(=O)NC3=O)cc2)N1 (stereo not given) | 78% | 85% | 
N[C@@H](CS)C(=O)O | 90% | 22% | 
O=C1NC(c2cccc3ccccc23)C(=O)N1CCCN1C(=O)NC(c2cccc3ccccc23)C1=O (stereo not given) | 97% | 80% | 
O=C1NC(=O)C(c2ccc(S(=O)(=O)O)cc2S(=O)(=O)O)N1 (racemic) | 11% | 100% | 
CN(C)c1ccc(/C=C/C2NC(=O)NC2=O)cc1 (stereo not given) | 63% | 90% | 
O=C1NC(=O)C(c2ccc(-c3ccc(C(=O)O)cc3)cc2)N1 (stereo not given) | 37% | 104% | 
COC(=O)c1ccc(-c2ccc(C3NC(=O)NC3=O)cc2)cc1 (stereo not given) | 95% | 93% | 

Further lines, with some results ahead:

Activity (Rattus norvegicus [3]) | Activity [4] | Structure (SMILES) | further results
81% | 81% | O=C1NC(=O)C(c2c3ccccc3cc3ccccc23)N1 (stereo not given) | 
75% | 65% | O=C1NC(=O)C(c2ccc(Br)s2)N1 (stereo not given) | 
87% | 85% | O=C1NC(=O)C(c2ccc(-c3cccs3)s2)N1 (stereo not given) | 
121% | 100% | O=C1NC(=O)C(c2ccccc2S(=O)(=O)O)N1 (stereo not given) | 
79% | 118% | O=C1NC(=O)C(c2csc3ccccc23)N1 (stereo not given) | 
91% | 83% | O=C1NC(=O)C(c2cccc3ccccc23)N1 (stereo not given) | 
80% | 53% | O=C1NC(=O)C(Cc2ccccc2)N1 (stereo not given) | 
5% | 49% | O=Cc1ccc(C2NC(=O)NC2=O)s1 (racemic) | inhibition [1]: < 12%; inhibition [2]: < 12%; IC50 [5]: 355 µM; inhibition [6]: < 12%
76% | 66% | Cc1ccc(C2NC(=O)NC2=O)s1 (stereo not given) | 
111% | 95% | O=C1NC(=O)C(c2cccnc2)N1 (stereo not given) | 
